According to ChEMBL document CHEMBL4330148, “Discovery and Characterization of Cyclic and Acyclic Trypsin Inhibitors from Momordica dioica” (J Nat Prod, 2019):
Activity calls are given as the source filed them. No cut-off for these calls is given here. Bridge positions count the residues as written; N and C are the ends. Peptide text beside a SMILES is read from it.

What was measured:
Bos taurus = species on record: Bos taurus; assay: Inhibition of bovine pancreatic trypsin at 0.1 to 100 uM preincubated for 30 mins followed by L-BAPNA substrate addition and measured after 10 mins
Method in brief: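 Bovine pancreatic trypsin was dissolved in 1 mM HCl and diluted to 0.45 mg/mL in 50 mM Tris, 20 mM CaCl2, pH 8.2. Peptides (1 mM stock, eight-point 2-fold dilutions) were preincubated with trypsin for 30 min at 37 °C. L-BAPNA (0.435 mg/mL, 1% DMSO) was added for 10 min at room temperature, the reaction was stopped with 30% HOAc, and A410 was read. MCoTI-II was the reference inhibitor. Triplicate.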

HT-29 = assay: Cytotoxicity against human HT-29 cells after 24 hrs by MTT assay; type: cell-based; conditions: ht-29, 24 h
Method in brief: (§1)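 HT-29, MCF7 and PC-3 cells were grown in DMEM with 10% FBS and 1% penicillin–streptomycin at 37 °C under 5% CO2. They were seeded at 2000 cells/well and grown 24 h. Peptides were added in triplicate at final concentrations of 0.05–100 μM for 24 h. 1% Triton X-100 and medium alone served as controls. MTT (5 mg/mL in PBS) was added for 4 h, formazan was dissolved in DMSO, and absorbance was read at 570 nm.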

MCF7 = assay: Cytotoxicity against human MCF7 cells after 24 hrs by MTT assay; type: cell-based; conditions: mcf7, 24 h; method in brief: as §1
PC-3 = assay: Cytotoxicity against human PC3 cells after 24 hrs by MTT assay; type: cell-based; conditions: pc-3, 24 h; method in brief: as §1
[1] = Stability in 100% human serum at 30 uM after 24 hrs by RP-HPLC analysis; type: ADME, cell-free
[2] = Cytotoxicity against Spodoptera frugiperda Sf9 cells after 3 hrs by MTT assay; conditions: sf9, 3 h
[3] = Drug metabolism in 100% human serum at 30 uM up to 4 hrs by RP-HPLC analysis; type: ADME, cell-free

inhibition (Bos taurus)	Stability [1]	Drug metabolism [3]	Compound	Activity (HT-29)	Activity (MCF7)	Activity (PC-3)	Activity [2]
Active	Stable	–	CC[C@H](C)[C@@H]1NC(=O)[C@@H]2CSSC[C@@H]3NC(=O)[C@H](C)NC(=O)CNC(=O)CNC(=O)[C@H](CC(=O)O)NC(=O)[C@H](CO)NC(=O)CNC(=O)[C@H](CO)NC(=O)CNC(=O)[C@@H]4CSSC[C@H](NC(=O)[C@H](CC(=O)O)NC(=O)[C@H](CO)NC(=O)[C@H](CC(=O)O)NC(=O)[C@H](CCCNC(=N)N)NC(=O)[C@H](CCCNC(=N)N)NC(=O)[C@H](CSSC[C@H](NC1=O)C(=O)N[C@@H](CCC(N)=O)C(=O)NCC(=O)N[C@@H](CC(N)=O)C(=O)NCC(=O)N[C@@H](Cc1ccc(O)cc1)C(=O)N4)NC(=O)[C@H](CCCCN)NC(=O)[C@H](CCCCN)NC(=O)[C@H](CC(C)C)NC(=O)[C@H]([C@@H](C)CC)NC(=O)[C@H](CCCNC(=N)N)NC(=O)[C@@H]1CCCN1C3=O)C(=O)N1CCC[C@H]1C(=O)N[C@@H](CO)C(=O)N[C@@H](C)C(=O)N2	Non-Toxic	Non-Toxic	Non-Toxic	Non-Toxic
Active	–	–	CC[C@H](C)[C@@H]1NC(=O)[C@H](CCCCN)NC(=O)[C@@H]2CCCN2C(=O)[C@@H]2CSSC[C@@H]3NC(=O)[C@H](C)NC(=O)CNC(=O)[C@@H]4CCCN4C(=O)[C@@H]4CSSC[C@H](NC(=O)[C@H](Cc5ccc(O)cc5)NC(=O)CNC(=O)[C@H](CC(N)=O)NC(=O)CNC(=O)[C@H](CCC(N)=O)NC(=O)[C@H](CSSC[C@H](NC(=O)[C@H](CCCCN)NC(=O)[C@H](CCC(N)=O)NC(=O)[C@H](CC(C)C)NC1=O)C(=O)N[C@@H](CCCNC(=N)N)C(=O)N[C@@H](CCCNC(=N)N)C(=O)N[C@@H](CC(=O)O)C(=O)N[C@@H](CO)C(=O)N[C@@H](CC(=O)O)C(=O)N4)NC(=O)[C@H](C(C)C)NC3=O)C(=O)NCC(=O)N[C@@H](CO)C(=O)NCC(=O)N[C@@H](CO)C(=O)N[C@H](CC(=O)O)C(=O)NCC(=O)NCC(=O)N[C@@H](C)C(=O)N2	–	–	–	–
Active	Stable	–	CC[C@H](C)[C@@H]1NC(=O)[C@H](CCCNC(=N)N)NC(=O)[C@@H]2CCCN2C(=O)[C@@H]2CSSC[C@@H]3NC(=O)[C@H](C)NC(=O)CNC(=O)[C@@H]4CCCN4C(=O)[C@@H]4CSSC[C@H](NC(=O)[C@H](Cc5ccc(O)cc5)NC(=O)CNC(=O)[C@H](CC(N)=O)NC(=O)CNC(=O)[C@H](CCCNC(=N)N)NC(=O)[C@H](CSSC[C@H](NC(=O)[C@H](CCCCN)NC(=O)[C@H](CCCCN)NC(=O)[C@H](CC(C)C)NC1=O)C(=O)N[C@@H](CCCNC(=N)N)C(=O)N[C@@H](CCCNC(=N)N)C(=O)N[C@@H](CC(=O)O)C(=O)N[C@@H](CO)C(=O)N[C@@H](CC(=O)O)C(=O)N4)NC(=O)[C@H](C(C)C)NC3=O)C(=O)NCC(=O)N[C@@H](CO)C(=O)NCC(=O)N[C@@H](CO)C(=O)N[C@@H](CC(=O)O)C(=O)NCC(=O)NCC(=O)N[C@@H](C)C(=O)N2	Non-Toxic	Non-Toxic	Non-Toxic	Non-Toxic
–	Stable	–	CC[C@H](C)[C@@H]1NC(=O)[C@@H]2CSSC[C@H](NC(=O)[C@@H](NC(=O)[C@H](CCCNC(=N)N)NC(=O)[C@@H]3CCC(=O)N3)C(C)C)C(=O)N3CCC[C@H]3C(=O)N[C@@H](CCCNC(=N)N)C(=O)N[C@@H]([C@@H](C)CC)C(=O)N[C@@H](CC(C)C)C(=O)N[C@@H](CCCCN)C(=O)N[C@@H](CCCCN)C(=O)N[C@H]3CSSC[C@H](NC1=O)C(=O)N[C@@H](CCC(N)=O)C(=O)NCC(=O)N[C@@H](CC(N)=O)C(=O)NCC(=O)N[C@@H](Cc1ccc(O)cc1)C(=O)N[C@H](C(=O)NCC(N)=O)CSSC[C@H](NC(=O)[C@H](CC(=O)O)NC(=O)[C@H](CO)NC(=O)[C@H](CC(=O)O)NC(=O)[C@H](CCCNC(=N)N)NC(=O)[C@H](CCCNC(=N)N)NC3=O)C(=O)N1CCC[C@H]1C(=O)NCC(=O)N[C@@H](CCC(=O)O)C(=O)N2	Non-Toxic	Non-Toxic	Non-Toxic	Non-Toxic
Active	Stable	–	CC[C@H](C)[C@@H]1NC(=O)[C@@H]2CSSC[C@@H]3NC(=O)[C@H](C)NC(=O)CNC(=O)CNC(=O)[C@H](CC(=O)O)NC(=O)[C@H](CO)NC(=O)CNC(=O)[C@H](CO)NC(=O)CNC(=O)[C@@H]4CSSC[C@H](NC(=O)[C@H](CC(=O)O)NC(=O)[C@H](CO)NC(=O)[C@H](CC(=O)O)NC(=O)[C@H](CCCNC(=N)N)NC(=O)[C@H](CCCNC(=N)N)NC(=O)[C@H](CSSC[C@H](NC1=O)C(=O)N[C@@H](CCCNC(=N)N)C(=O)NCC(=O)N[C@@H](CC(N)=O)C(=O)NCC(=O)N[C@@H](Cc1ccc(O)cc1)C(=O)N4)NC(=O)[C@H](CCCNC(=N)N)NC(=O)[C@H](CCC(N)=O)NC(=O)[C@H](CC(C)C)NC(=O)[C@H]([C@@H](C)CC)NC(=O)[C@H](CCCCN)NC(=O)[C@@H]1CCCN1C3=O)C(=O)N1CCC[C@H]1C(=O)NCC(=O)N[C@@H](C)C(=O)N2 (cyclo(ACICRGNGYCGSGSDGGACPKILQRCRRDSDCPG); disulfide 2-19, 4-26, 10-32)	Non-Toxic	Non-Toxic	Non-Toxic	Non-Toxic
–	Stable	–	CC[C@H](C)[C@@H]1NC(=O)[C@H](CCCNC(=N)N)NC(=O)[C@@H]2CCCN2C(=O)[C@@H]2CSSC[C@@H]3NC(=O)[C@H](C)NC(=O)[C@H](CO)NC(=O)[C@@H]4CCCN4C(=O)[C@@H]4CSSC[C@H](NC(=O)[C@H](Cc5ccc(O)cc5)NC(=O)CNC(=O)[C@H](CC(N)=O)NC(=O)CNC(=O)[C@H](CCC(N)=O)NC(=O)[C@H](CSSC[C@H](NC(=O)[C@H](CCCCN)NC(=O)[C@H](CCC(N)=O)NC(=O)[C@H](CC(C)C)NC1=O)C(=O)N[C@@H](CCCNC(=N)N)C(=O)N[C@@H](CCCNC(=N)N)C(=O)N[C@@H](CC(N)=O)C(=O)N[C@@H](CO)C(=O)N[C@@H](CC(=O)O)C(=O)N4)NC(=O)[C@H](C(C)C)NC3=O)C(=O)NCC(=O)N[C@@H](CO)C(=O)NCC(=O)N[C@@H](CO)C(=O)N[C@@H](CC(=O)O)C(=O)NCC(=O)NCC(=O)N[C@@H](C)C(=O)N2	Non-Toxic	Non-Toxic	Non-Toxic	Non-Toxic
Active	–	–	CC[C@H](C)[C@@H]1NC(=O)[C@@H]2CSSC[C@H](NC(=O)[C@@H](NC(=O)[C@@H](CCCNC(=N)N)NC(=O)C3CCC(=O)N3)C(C)C)C(=O)N3CCC[C@H]3C(=O)N[C@@H](CCCNC(=N)N)C(=O)N[C@@H]([C@@H](C)CC)C(=O)N[C@@H](CC(C)C)C(=O)N[C@@H](CCCCN)C(=O)N[C@@H](CCCCN)C(=O)N[C@H]3CSSC[C@H](NC1=O)C(=O)N[C@@H](CCC(N)=O)C(=O)NCC(=O)N[C@@H](CC(N)=O)C(=O)NCC(=O)N[C@@H](Cc1ccc(O)cc1)C(=O)N[C@H](C(=O)NCC(N)=O)CSSC[C@H](NC(=O)[C@H](CC(=O)O)NC(=O)[C@H](CO)NC(=O)[C@H](CC(=O)O)NC(=O)[C@H](CCCNC(=N)N)NC(=O)[C@H](CCCNC(=N)N)NC3=O)C(=O)N1CCC[C@H]1C(=O)NCC(=O)N[C@@H](CCC(=O)O)C(=O)N2 (some centres not stated)	–	–	–	–
–	–	Metabolite_Detected	H-WQELYQLKY-OH	–	–	–	–
Active	–	–	CC[C@H](C)[C@@H]1NC(=O)[C@H](CCCNC(=N)N)NC(=O)[C@@H]2CCCN2C(=O)[C@@H]2CSSC[C@@H]3NC(=O)[C@H](C)NC(=O)[C@H](CO)NC(=O)[C@@H]4CCCN4C(=O)[C@@H]4CSSC[C@H](NC(=O)[C@H](Cc5ccc(O)cc5)NC(=O)CNC(=O)[C@H](CC(N)=O)NC(=O)CNC(=O)[C@H](CCC(N)=O)NC(=O)[C@H](CSSC[C@H](NC(=O)[C@H](CCCCN)NC(=O)[C@H](CCC(N)=O)NC(=O)[C@H](CC(C)C)NC1=O)C(=O)N[C@@H](CCCNC(=N)N)C(=O)N[C@@H](CCCNC(=N)N)C(=O)N[C@@H](CC(N)=O)C(=O)N[C@@H](CO)C(=O)N[C@@H](CC(=O)O)C(=O)N4)NC(=O)[C@H](C(C)C)NC3=O)C(=O)NCC(=O)N[C@@H](CO)C(=O)NCC(=O)N[C@@H](CO)C(=O)N[C@H](CC(=O)O)C(=O)NCC(=O)NCC(=O)N[C@@H](C)C(=O)N2	–	–	–	–
–	Stable	–	CC[C@H](C)[C@@H]1NC(=O)[C@H](CCCCN)NC(=O)[C@@H]2CCCN2C(=O)[C@@H]2CSSC[C@@H]3NC(=O)[C@H](C)NC(=O)CNC(=O)[C@@H]4CCCN4C(=O)[C@@H]4CSSC[C@H](NC(=O)[C@H](Cc5ccc(O)cc5)NC(=O)CNC(=O)[C@H](CC(N)=O)NC(=O)CNC(=O)[C@H](CCC(N)=O)NC(=O)[C@H](CSSC[C@H](NC(=O)[C@H](CCCCN)NC(=O)[C@H](CCC(N)=O)NC(=O)[C@H](CC(C)C)NC1=O)C(=O)N[C@@H](CCCNC(=N)N)C(=O)N[C@@H](CCCNC(=N)N)C(=O)N[C@@H](CC(=O)O)C(=O)N[C@@H](CO)C(=O)N[C@@H](CC(=O)O)C(=O)N4)NC(=O)[C@H](C(C)C)NC3=O)C(=O)NCC(=O)N[C@@H](CO)C(=O)NCC(=O)N[C@@H](CO)C(=O)N[C@@H](CC(=O)O)C(=O)NCC(=O)NCC(=O)N[C@@H](C)C(=O)N2	Non-Toxic	Non-Toxic	Non-Toxic	Non-Toxic
